These results are taken from paper PMC2668213 (Journal of medicinal chemistry, 2008).

The subject of data set [1] is SERT. Kind of data set: MicroPET baseline regional brain uptake in anesthetized cynomolgus monkeys. It is filed as in vivo, cynomolgus monkey.
In data set [2] the test system is SERT. Kind of data set: HRRT PET baseline study in awake rhesus monkey. It counts as in vivo.
Data set [3] in a line: Protein-bound tracer in plasma. It counts as in vivo, cynomolgus monkey. The conditions noted are these: range over the time points of the study. In outline: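 Arterial plasma was sampled after injection of the fluorine-18 labelled test compound during a baseline microPET study in a cynomolgus monkey. Samples spanned 1 to 180 min post-injection. The percentage of tracer bound to plasma protein was determined at each time point. The same samples underwent radio-HPLC metabolite analysis.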

Molecules are shown by their SMILES.

Turning to `O=C(OCC[18F])C1C2CCC(CC1c1cccc(/C=C\I)c1)N2` (stereo not drawn) [[^18F]1, 2β-Carbo(2-[^18F]fluoroethoxy)-3β-(3′-((Z)-2-iodoethenyl)phenyl)nortropane], in the data set on SERT [1] (anesthetized), the “time of peak uptake, caudate” value is 55 min; the “time of peak uptake, cerebellum” value is given as ~ 27 min; the “time of peak uptake, medulla” value is 35 min; the “time of peak uptake, midbrain” value is 45 min. In the data set on SERT [1] (anesthetized), the “time of peak uptake, pons” value worked out at 45 min; the “time of peak uptake, putamen” value came out at 45 min; the “time of peak uptake, thalamus” value was 45 min. In addition, in the data set on SERT [1] (anesthetized cynomolgus monkey), the “time at which uptake ratios stabilize” value is on record as ~ 175 minutes, the “time at which washout from the SERT-rich brain regions begins” value is ~ 65 minutes and the “time at which washout from the cerebellum begins” value was ~ 27 minutes. In addition, in the data set on SERT [2] (awake rhesus), the “time of peak uptake, caudate” value is reported as 45 min; the “time of peak uptake, cerebellum” value is reported as 45 min; the “time of peak uptake, medulla” value was 35 min; the “time of peak uptake, midbrain” value is listed as 45 min. For the same molecule, in the data set on SERT [2] (awake rhesus), the “time of peak uptake, pons” value is given as 85 min; the “time of peak uptake, putamen” value is on record as 45 min; the “time of peak uptake, thalamus” value is on record as 45 min. The “time of peak uptake in thalamus, putamen, midbrain, and caudate” value in the data set on SERT [2] (awake rhesus monkey) was ~ 45 min. In data set [3], the “percentage of protein-bound tracer in plasma” value is listed as 5.6 - 8.5%.
With `O=C(OCC[18F])C1C2CCC(CC1c1cccc(/C=C\Br)c1)N2` (stereo not drawn) [[^18F]2, 2β-Carbo(2-[^18F]fluoroethoxy)-3β-(3′-((Z)-2-bromoethenyl)phenyl)nortropane], in the data set on SERT [1] (anesthetized), the “time of peak uptake, cerebellum” value is given as ~ 30 min. Besides, the “time of peak uptake in the SERT-rich brain regions” value in the data set with SERT [1] (anesthetized cynomolgus monkey) is 55 to 65 min.
Take `O=C(OCCC[18F])C1C2CCC(CC1c1cccc(/C=C\Br)c1)N2` (stereo not drawn) [[^18F]4, 2β-Carbo(3-[^18F]fluoropropoxy)-3β-(3′-((Z)-2-bromoethenyl)phenyl)nortropane]: the “time of peak uptake in the SERT-rich brain regions” value in the data set with SERT [1] (anesthetized cynomolgus monkey) was in the range of 35 to 45 min.
